The values that follow come from PubChem BioAssay.

The nature of test [1]: Her2 expression decrease, cell viability multiplex – SKBR3 breast tumor cells, AlphaScreen, ATP viability, primary screen (AID 461).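 For Her2 level: lower value means less Her2 protein in the cells.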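 For viability: percent of carrier control wells set as 100% viability.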 The settings on record: SKBR3 Her2 protein level, 18-24 h, measured here: SKBR3 viability, ATP luminescence, at 10 µM.
Test [2] concerns the target Receptor tyrosine-protein kinase erbB-2 (Homo sapiens) (UniProt P04626). Described as above. The settings on record: 18-24 h, at 10 µM, stronger effect = lower value.
Test [3] is described as follows: reduced viability of SK-BR-3 breast cancer cells – cell-based, 24 h, human, pilot screen (AID 572;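 active = viability at or below 10% of carrier control in both of two separate runs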;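 note: compound exposure lasted between 18 and 24 h rather than exactly 24 h; 100% = carrier-treated control wells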). The settings on record: SK-BR-3 viability, CellTiter-Glo luminescence, at 10 µM, stronger effect = lower value. A general note: In ATP-based viability assays light output follows the ATP content of the culture.
Test [4] in a line: HUVEC growth inhibition – cell-based, human, primary screen (AID 575;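 active = viability at or below 30% in both replicate assays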;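 note: 100% = median of untreated cell wells with 0.1% DMSO on each plate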). The settings on record: HUVEC proliferation, CellTiter-Glo luminescence, 72 h; at 10 µM; stronger effect = lower value. A digest of the protocol:
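Material: primary human umbilical vein endothelial cells / Schedule: 72 h exposure, 37 °C, 5% CO2, 30 min RT equilibration / Signal: ATP-based CellTiter-Glo luminescent read / Read-out basis: percent of median DMSO-control luminescence / Control set: 32 DMSO-only cell-control wells (high), 32 MePR drug-control wells (low) per plate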

Test [5] is described as follows: H69AR cell proliferation blockers – human, duplicate replicates, primary screen (AID 580;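 active = viability at or under a set limit in both replicates, limit being median viability minus 3 SD, cut at about 48% in these data, passing the limit was not always enough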;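 note: 100% = mean luminescence of untreated wells and 0% = no signal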). The settings on record: H69AR lung tumor cells viability, ATP luminescence, 72 h; at 10 µM; stronger effect = lower value.
Test [6] in a line: MRP1 drug-resistance reversers in H69AR cells – cell-based, doxorubicin co-treatment, pilot screen (AID 601;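 active = viability loss from added drug above about 55%, and viability with drug at most 40%, in both replicates, limit read from the data, passing the limit was not always enough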). The settings on record: CellTiter-Glo, 72 h, at 10 µM; for differential viability (reversal): stronger effect = higher value.
Test [7] is described as follows: yeast transport mutant growth inhibition pilot in 384-well plates, post-Golgi transport modulator project (AID 636; in the data active = inhibition above about 31%). The settings on record: absorbance 615 nm, about 18 h, stronger effect = higher value.
The nature of test [8]: growth suppression of yeast trafficking mutant, preliminary HTS, modulators of trafficking downstream of Golgi apparatus project, 1536-format plate, OD 615 nm (AID 637; in the data active = inhibition above about 30%). The settings on record: yeast transport mutant growth, absorbance 615 nm, 18 h; stronger effect = higher value.
The mark [9] stands for this setting: H69AR cells + 2 uM doxorubicin, measured here: viability with 2 uM doxorubicin, stronger effect = lower value.
Where [10] appears, read: H69AR cells, compound alone cytotoxicity.

Active and inactive are the calls of the source.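 Rule for the calls, unless noted: active = Her2 level under about 52% in both replicate screens, with viability over 70% of control (limit read from the data); inconclusive = Her2 under the limit in one screen only, or viability under 70%; inactive = Her2 level above the set limit.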

Sequence of Receptor tyrosine-protein kinase erbB-2 (Homo sapiens) (P04626 whole entry, looked up): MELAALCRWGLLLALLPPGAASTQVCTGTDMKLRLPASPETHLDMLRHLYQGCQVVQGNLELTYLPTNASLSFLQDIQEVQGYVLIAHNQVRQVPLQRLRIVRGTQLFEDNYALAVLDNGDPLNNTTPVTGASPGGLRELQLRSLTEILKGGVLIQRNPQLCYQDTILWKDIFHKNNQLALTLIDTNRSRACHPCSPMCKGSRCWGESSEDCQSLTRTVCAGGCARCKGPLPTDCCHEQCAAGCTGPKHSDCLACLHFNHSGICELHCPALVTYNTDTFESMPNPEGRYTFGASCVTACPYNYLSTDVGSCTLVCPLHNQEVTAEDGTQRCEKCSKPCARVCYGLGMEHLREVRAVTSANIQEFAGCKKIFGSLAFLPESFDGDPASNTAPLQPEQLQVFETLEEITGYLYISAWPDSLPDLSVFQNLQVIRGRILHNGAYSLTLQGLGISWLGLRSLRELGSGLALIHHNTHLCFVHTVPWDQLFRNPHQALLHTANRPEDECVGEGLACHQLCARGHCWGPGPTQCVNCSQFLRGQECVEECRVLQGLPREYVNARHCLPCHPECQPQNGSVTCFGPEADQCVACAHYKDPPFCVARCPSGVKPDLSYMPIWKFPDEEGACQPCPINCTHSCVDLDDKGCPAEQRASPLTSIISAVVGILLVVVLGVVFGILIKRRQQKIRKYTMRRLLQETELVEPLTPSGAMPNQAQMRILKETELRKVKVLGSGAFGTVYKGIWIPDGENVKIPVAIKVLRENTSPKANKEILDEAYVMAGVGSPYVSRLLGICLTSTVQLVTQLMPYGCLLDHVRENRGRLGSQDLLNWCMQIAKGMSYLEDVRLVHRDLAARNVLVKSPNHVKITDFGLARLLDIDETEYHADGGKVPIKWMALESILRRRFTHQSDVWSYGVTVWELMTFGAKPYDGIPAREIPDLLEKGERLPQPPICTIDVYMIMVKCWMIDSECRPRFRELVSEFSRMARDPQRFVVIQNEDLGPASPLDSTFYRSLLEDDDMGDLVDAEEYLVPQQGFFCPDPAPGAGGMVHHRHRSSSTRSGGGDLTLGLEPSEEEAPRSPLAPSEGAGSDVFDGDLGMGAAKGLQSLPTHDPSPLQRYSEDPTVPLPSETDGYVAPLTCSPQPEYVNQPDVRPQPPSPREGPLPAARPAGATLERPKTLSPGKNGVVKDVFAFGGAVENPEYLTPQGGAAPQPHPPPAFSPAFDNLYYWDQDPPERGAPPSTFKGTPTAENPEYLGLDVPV

Consider `CCOC(=O)CNC(=O)CSc1ncnc2c1cnn2-c1ccccc1`, for which the viability in test [1] is 87.5%; in test [3], 87.5% (inactive); in test [4] it was 97.4% (inactive); in test [5], 102% (inactive); in test [6] (setting [9]), 95.1%; in test [6] (setting [10]) it was 102%. For the same compound, the Her2 level in test [2] was 94% (inactive). Also, the differential viability (reversal) in test [6] (H69AR cells + 2 uM doxorubicin) was 6.58% (inactive). The inhibition in test [7] was -4% (inactive); in test [8], -2.26% (inactive).
As for `Cc1oc2nc(SCCCC(=O)NCCCO)nc(N)c2c1C`, the viability in test [1] is 91.5%; in test [3] it was 91.5% (inactive); in test [4], 103% (inactive); in test [5] it was 107% (inactive); in test [6] (setting [9]), 98.8%; in test [6] (setting [10]), 107%. Further, the Her2 level in test [2] was 85% (inactive). In addition, in test [6] (H69AR cells + 2 uM doxorubicin), the differential viability (reversal) is 7.75% (inactive). Moreover, the values for the inhibition in test [7] and in test [8] were -0.79% (inactive) and 4.75% (inactive), respectively.
In the case of `Nc1c(C2=NCCO2)nnn1Cc1ccccc1`, the viability in test [1] is 118%; in test [3] it was 118% (inactive); in test [4], 94% (inactive); in test [5], 87.3% (inactive); in test [6] (setting [9]), 87%; in test [6] (setting [10]), 87.3%. Also, in test [2], the Her2 level is 95.5% (inactive). In test [6] (H69AR cells + 2 uM doxorubicin), the differential viability (reversal) was 0.315% (inactive). The inhibition in test [7] was -3.42% (inactive); in test [8], 3.28% (inactive).
As for `CCN(CC)c1ccc(-c2c(C#N)c(N)nc(OC)c2C#N)cc1`, the viability is 75.5% in test [1]; 75.5% (inactive) in test [3]; 81.3% (inactive) in test [4]; 79.4% (inactive) in test [5]; 83.5% in test [6] (setting [9]); 79.4% in test [6] (setting [10]). Besides, the Her2 level in test [2] was 88.5% (inactive). Further, the differential viability (reversal) in test [6] (H69AR cells + 2 uM doxorubicin) was -4.16% (inactive). For the same compound, the inhibition is -1.17% (inactive) in test [7] and -8.36% (inactive) in test [8].
In the case of `COc1cc2c(cc1OC)C(c1cc(OC)c(OC)c(OC)c1)NCC2` (stereo not given), the viability in test [1] is 95.5%; in test [3], 95.5% (inactive); in test [4], 92.4% (inactive); in test [5] it was 91.9% (inactive); in test [6] (setting [9]), 91.9%; in test [6] (setting [10]), 91.9%. The Her2 level in test [2] is 81% (inactive). Further, in test [6] (H69AR cells + 2 uM doxorubicin), the differential viability (reversal) is -0.03% (inactive). The inhibition in test [7] was -3.95% (inactive); in test [8] it was -0.97% (inactive).
With `CN(C(=O)c1ccccn1)c1nnc(-c2ccncc2)s1`, the viability in test [1] is 118%; in test [3], 118% (inactive); in test [4] it was 101% (inactive); in test [5], 108% (inactive); in test [6] (setting [9]), 92.8%; in test [6] (setting [10]) it was 108%. Further, the Her2 level in test [2] is 92.5% (inactive). For the same compound, in test [6] (H69AR cells + 2 uM doxorubicin), the differential viability (reversal) was 15.6% (inactive). Besides, the inhibition in test [7] was -3.65% (inactive); in test [8] it was -5% (inactive).
For the compound `COc1ccc(C(=O)CSc2nnc(C3CCCCC3)n2N)c(OC)c1`, the viability is 91.5% in test [1]; 91.5% (inactive) in test [3]; 119% (inactive) in test [4]; 83.3% (inactive) in test [5]; 81.3% in test [6] (setting [9]); 83.3% in test [6] (setting [10]). For the same compound, in test [2], the Her2 level was 105% (inactive). Further, the differential viability (reversal) in test [6] (H69AR cells + 2 uM doxorubicin) is 2% (inactive). Also, the inhibition is -4% (inactive) in test [7] and -6.23% (inactive) in test [8].
Consider `CC(Sc1nc(-c2ccccc2)cc(C(F)(F)F)n1)C(=O)N1CCC(C(N)=O)CC1` (stereo not given), for which the viability was 100% in test [1]; 100% (inactive) in test [3]; 85.6% (inactive) in test [4]; 91.1% (inactive) in test [5]; 92.3% in test [6] (setting [9]); 91.1% in test [6] (setting [10]). Besides, the Her2 level in test [2] is 87.5% (inactive). In test [6] (H69AR cells + 2 uM doxorubicin), the differential viability (reversal) was -1.27% (inactive). Moreover, the inhibition in test [7] is -0.91% (inactive); in test [8] it was 11% (inactive).
Regarding `Cc1cc(C)c(C)c(OCC(=O)NCC2CCCO2)c1` (stereo not given), the viability in test [1] was 85%; in test [3], 85% (inactive); in test [4], 102% (inactive); in test [5], 100% (inactive); in test [6] (setting [9]), 91.9%; in test [6] (setting [10]) it was 100%. Moreover, the Her2 level in test [2] was 85.5% (inactive). In addition, the differential viability (reversal) in test [6] (H69AR cells + 2 uM doxorubicin) is 8.32% (inactive). The inhibition in test [7] is -3.38% (inactive); in test [8], 0.16% (inactive).
As for `CSc1nc(C)cc(OCC(=O)N2CCOCC2)n1`, the viability in test [1] is 130%; in test [3] it was 130% (inactive); in test [4] it was 99.2% (inactive); in test [5] it was 92.7% (inactive); in test [6] (setting [9]), 90.2%; in test [6] (setting [10]), 92.7%. Also, the Her2 level in test [2] was 112% (inactive). In addition, the differential viability (reversal) in test [6] (H69AR cells + 2 uM doxorubicin) is 2.54% (inactive). Besides, the results for the inhibition in test [7] and in test [8] were -4.81% (inactive) and 5% (inactive), respectively.
For the compound `COC(=O)c1sc(N2C(=O)C(O)=C(C(=O)c3ccc(C)o3)C2c2ccc(F)cc2)nc1C` (stereo not given), the viability in test [1] was 95%; in test [3], 95% (inactive); in test [4], 113% (inactive); in test [5], 135% (inactive); in test [6] (setting [9]), 73.8%; in test [6] (setting [10]), 135%. Besides, the Her2 level in test [2] was 81.5% (inactive). The differential viability (reversal) in test [6] (H69AR cells + 2 uM doxorubicin) was 61.4% (inactive). Besides, the inhibition in test [7] is -1.08% (inactive); in test [8], -1.48% (inactive).
Regarding `CCOC(=O)c1cc2sccc2n1CC(=O)Nc1ccc(OC)cc1OC`, the viability in test [1] is 90%; in test [3], 90% (inactive); in test [4] it was 75.4% (inactive); in test [5] it was 82% (inactive); in test [6] (setting [9]), 89.6%; in test [6] (setting [10]) it was 82%. In addition, the Her2 level in test [2] was 86.5% (inactive). The differential viability (reversal) in test [6] (H69AR cells + 2 uM doxorubicin) is -7.66% (inactive). For the same compound, the results for the inhibition in test [7] and in test [8] were -1.97% (inactive) and -3.82% (inactive), respectively.
Regarding `CCCCOc1ccccc1C(=O)NCCCC(=O)O`, the viability in test [1] is 92.5%; in test [3], 92.5% (inactive); in test [4], 95.4% (inactive); in test [5] it was 87.1% (inactive); in test [6] (setting [9]), 79.6%; in test [6] (setting [10]), 87.1%. Besides, the Her2 level in test [2] is 80.5% (inactive). For the same compound, the differential viability (reversal) in test [6] (H69AR cells + 2 uM doxorubicin) was 7.52% (inactive). The inhibition in test [7] was -4.08% (inactive); in test [8], -0.55% (inactive).
For `O=S(c1ccsc1)c1ccsc1`, the viability was 116% in test [1]; 116% (inactive) in test [3]; 104% (inactive) in test [4]; 88.7% (inactive) in test [5]; 93.2% in test [6] (setting [9]); 88.7% in test [6] (setting [10]). Also, the Her2 level in test [2] was 87% (inactive). In addition, the differential viability (reversal) in test [6] (H69AR cells + 2 uM doxorubicin) was -4.55% (inactive). The inhibition in test [7] is 1.6% (inactive); in test [8], 1.29% (inactive).
In the case of `CC(=O)N1CCN(S(=O)(=O)c2cccc(C(=O)Nc3ccc4c(c3)CCC4)c2)CC1`, the viability is 76.5% in test [1]; 76.5% (inactive) in test [3]; 77.9% (inactive) in test [4]; 98% (inactive) in test [5]; 93.2% in test [6] (setting [9]); 98% in test [6] (setting [10]). In addition, in test [2], the Her2 level was 90.5% (inactive). In addition, the differential viability (reversal) in test [6] (H69AR cells + 2 uM doxorubicin) is 4.81% (inactive). For the same compound, the inhibition in test [7] was -5.53% (inactive); in test [8] it was 5% (inactive).
With `Nc1nnn(Cc2ccccc2)n1`, the viability was 93.5% in test [1]; 93.5% (inactive) in test [3]; 100% (inactive) in test [4]; 119% (inactive) in test [5]; 97.3% in test [6] (setting [9]); 119% in test [6] (setting [10]). In addition, the Her2 level in test [2] is 92% (inactive). For the same compound, the differential viability (reversal) in test [6] (H69AR cells + 2 uM doxorubicin) is 22.1% (inactive). Further, the inhibition in test [7] is -5.21% (inactive); in test [8], -6.98% (inactive).

The term viability denotes a read-out of living cells in per cent, often relative to untreated cells. Usually inhibition stands for the change of the read-out against control, counted positive when it falls.
